In publication PMC5018460 (Bioorganic & medicinal chemistry letters, 2016):

Assays:
[1] = molecular target: A128T mutant HIV-1 IN (Human immunodeficiency virus type 1 group M subtype B, UniProt P12497, A1275T); test: HTRF-based aberrant IN multimerization assay, A128T mutant IN; type: biochemical
[2] = molecular target: HIV-1 IN (WT) (Human immunodeficiency virus type 1 group M subtype B, UniProt P12497); test: biochemical
[3] = molecular target: HIV-1 integrase (IN) (Human immunodeficiency virus type 1 group M subtype B, UniProt P12497); test: HTRF-based LEDGF/p75-dependent integration assay; type: biochemical; conditions: for activity in the LEDGF/p75-dependent integration assay: at concentrations up to 100 μM
In short: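 Homogeneous time-resolved fluorescence read-out of integration in the presence of LEDGF/p75. Reactions run in neutral buffer, so carboxylic acid test compounds are present as the carboxylate anion. The format is said to detect integrase inhibitors acting by different mechanisms.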

| Compound | IC50 [1] [µM] | IC50 [2] [µM] | IC50 [3] [µM] | activity in the LEDGF/p75-dependent integration assay [3] |
| --- | --- | --- | --- | --- |
| Cn1c(C(OC(C)(C)C)C(=O)O)c(-c2ccc3c(c2)CCCO3)c2ccccc21 (stereo not drawn) [Compound 5c] | 16 ± 1.4 | 16.1 ± 2 |  |  |
| Cn1c(CC(OC(C)(C)C)C(=O)O)c(-c2ccccc2)c2ccccc21 (stereo not drawn) [Compound 10] |  |  | > 100 | failed to show any activity |
| COc1ccc(-n2c(C(OC(C)(C)C)C(=O)O)c(C)c3ccccc32)cc1 (stereo not drawn) [Compound 15] |  |  | > 100 | failed to show any activity |
